Results on 30 compounds are retold here after ChEMBL document CHEMBL1944512, “Discovery of a novel chemotype of potent human ENaC blockers using a bioisostere approach. Part 1: quaternary amines” (Bioorg Med Chem Lett, 2012).

Series [1] is described as follows: Inhibition of human ENaC in HBE cells by short-circuit current technique. It counts as cell-based.
Series [2] in a line: Thermodynamic solubility of the compound at pH 1 after 24 hrs of post-equilibriation by shake-flask method. Format: physicochemical. To be noted: buffer, read-out: Therm_solubility.
The nature of series [3]: Thermodynamic solubility of the compound at pH 4 after 24 hrs of post-equilibriation by shake-flask method. Format: physicochemical. The following applies: buffer, read-out: Therm_solubility.
Series [4] can be described thus: Thermodynamic solubility of the compound at pH 6.8 after 24 hrs of post-equilibriation by shake-flask method. It counts as physicochemical. The following applies: buffer, read-out: Therm_solubility.
Series [5] in a line: Thermodynamic solubility of the compound at pH 9 after 24 hrs of post-equilibriation by shake-flask method. Format: physicochemical. The following applies: buffer, read-out: Therm_solubility.
A short description of series [6]: Inhibition of guinea pig ENaCbeta1/gamma1 expressed in FRT cells by short-circuit current technique. It counts as cell-based. To be noted: Cavia porcellus. Summed up: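 Fischer rat thyroid cells transiently infected with guinea-pig ENaC were used to measure channel blockade, and the value is reported as an IC50.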
The test system of the next series is Cavia porcellus. Description: Blockade of tracheal potential difference in it dosed Dunkin Hartley guinea pig at 1hr. It counts as functional. The following applies: Trachea.
Series [7] can be described thus: Permeability from apical to basal side of human Caco2 cells. It counts as ADME, cell-based. To be noted: Caco-2, read-out: permeability.
Series [8] can be described thus: Permeability from basal to apical side of human Caco2 cells. Format: ADME, cell-based. The following applies: Caco-2, read-out: permeability. On the technique in general: Caco-2 monolayers are a common model of the intestinal barrier.
Another series deals with HBE. Kind of series: Inhibition of human ENaC in HBE cells at 30 uM by short-circuit current technique. Format: cell-based.
Series [9] addresses T1, Voltage-gated inwardly rectifying potassium channel KCNH2 (Homo sapiens, UniProt Q12809). Description: Binding affinity to human ERG channel.
Series [10] addresses T1, Voltage-gated inwardly rectifying potassium channel KCNH2. Description: Inhibition of human ERG channel by patch clamp assay. On the technique in general: The patch-clamp technique gives a direct electrical read-out from membranes.
For a further series, the species on record is Homo sapiens. Description: Ratio of amiloride IC50 to compound IC50 for human ENaC.

T1 sequence (Q12809 whole entry): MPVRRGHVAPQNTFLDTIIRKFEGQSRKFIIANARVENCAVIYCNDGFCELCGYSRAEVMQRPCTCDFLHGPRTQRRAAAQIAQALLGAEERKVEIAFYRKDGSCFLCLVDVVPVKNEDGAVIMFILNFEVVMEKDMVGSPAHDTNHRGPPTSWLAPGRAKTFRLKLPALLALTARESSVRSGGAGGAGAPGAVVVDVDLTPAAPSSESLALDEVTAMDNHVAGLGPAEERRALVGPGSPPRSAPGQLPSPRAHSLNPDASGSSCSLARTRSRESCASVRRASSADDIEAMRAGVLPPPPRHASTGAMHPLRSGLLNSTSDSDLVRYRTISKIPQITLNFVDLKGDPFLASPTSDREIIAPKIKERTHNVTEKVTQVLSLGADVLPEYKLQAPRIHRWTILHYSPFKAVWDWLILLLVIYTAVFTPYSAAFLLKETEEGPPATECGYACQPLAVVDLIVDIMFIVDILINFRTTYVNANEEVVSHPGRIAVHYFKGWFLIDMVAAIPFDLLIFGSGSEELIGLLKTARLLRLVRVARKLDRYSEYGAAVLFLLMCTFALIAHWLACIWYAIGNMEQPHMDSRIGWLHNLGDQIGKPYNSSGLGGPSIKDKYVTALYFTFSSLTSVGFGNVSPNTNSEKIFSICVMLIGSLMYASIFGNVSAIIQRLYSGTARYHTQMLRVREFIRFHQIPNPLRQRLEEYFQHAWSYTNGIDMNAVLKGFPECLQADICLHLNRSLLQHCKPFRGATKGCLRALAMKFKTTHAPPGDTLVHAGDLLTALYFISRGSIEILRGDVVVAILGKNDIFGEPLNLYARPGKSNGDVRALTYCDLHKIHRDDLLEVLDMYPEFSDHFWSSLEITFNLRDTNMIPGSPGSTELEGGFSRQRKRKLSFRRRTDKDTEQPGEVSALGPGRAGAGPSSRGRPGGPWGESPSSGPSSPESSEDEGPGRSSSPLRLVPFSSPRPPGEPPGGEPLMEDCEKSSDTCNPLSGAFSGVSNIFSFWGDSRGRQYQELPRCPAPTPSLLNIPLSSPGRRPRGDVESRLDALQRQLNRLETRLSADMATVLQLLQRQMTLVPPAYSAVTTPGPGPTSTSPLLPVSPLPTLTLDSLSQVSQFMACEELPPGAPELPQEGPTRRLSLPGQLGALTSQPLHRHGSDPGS

With `CN(C)CCNC(=O)c1nc(Cl)c(N)nc1N`, the IC50 (as a rule, the point on the concentration scale where inhibition reaches its midpoint) in [1] was 4780 nM.

In [1], `Cc1ccc(CCC(=O)NCCCC[N+](C)(C)CCNC(=O)c2nc(Cl)c(N)nc2N)cc1` returned an IC50 of 590 nM. On the same count and under the same terms, the value for `C[N+](C)(CCCCCNC(=O)c1ccc(Cl)cc1)CCNC(=O)c1nc(Cl)c(N)nc1N` was 750 nM; that for `Cc1ccc(C(=O)NCCCC[N+](C)(C)CCNC(=O)c2nc(Cl)c(N)nc2N)cc1` was 880 nM. Consider `COc1ccc(CCC[N+](C)(C)CCNC(=O)c2nc(Cl)c(N)nc2N)cc1.[Br-]`, for which the values for the concentration for half-maximal inhibition (IC50) in series [1] and in series [6] were 270 nM and 180 nM, respectively. The solubility thermodynamic at 24 h in series [2] is 4800 µg/mL; in series [3], 4900 µg/mL; in series [4], 5000 µg/mL; in series [5], 4700 µg/mL. In addition, in the series with Cavia porcellus, the ED50 (in general, the dose that gives a 50% effect, or the effect in half of the subjects) is 0.044 mg/kg. In series [7], the Papp A→B came to 0.93 ×10⁻⁶ cm/s. Further, the Papp B→A in series [8] is 1.67 ×10⁻⁶ cm/s. In series [1], `C[N+](C)(CCCCNS(=O)(=O)c1ccc(Cl)cc1)CCNC(=O)c1nc(Cl)c(N)nc1N` returned a half-inhibitory concentration (IC50) of 250 nM. Still for that read-out and setting: the value for `C[N+](C)(CCNC(=O)c1nc(Cl)c(N)nc1N)CCNS(=O)(=O)c1ccc(Cl)cc1` was 1120 nM; that for `C[N+](C)(CCCNC(=O)c1ccc(Cl)cc1)CCNC(=O)c1nc(Cl)c(N)nc1N` was 740 nM.

Compound `C[N+](C)(CCCCNC(=O)CCc1ccccc1)CCNC(=O)c1nc(Cl)c(N)nc1N` yielded a concentration for half-maximal inhibition (IC50) in [1] of 910 nM. For the compound `CN(C)CCCCNC(=O)c1nc(Cl)c(N)nc1N`, the inhibition (commonly the drop in the measured response relative to a control, in per cent) in the series with HBE was < 60%. As for `C[N+](C)(CCCCNC(=O)Cc1ccc(Cl)cc1)CCNC(=O)c1nc(Cl)c(N)nc1N`, half-maximal inhibition in series [1] (IC50) was put at 720 nM. On the same count and under the same terms, the same measure for `C[N+](C)(CCCCNC(=O)Cc1ccccc1)CCNC(=O)c1nc(Cl)c(N)nc1N`: 950 nM; for `C[N+](C)(C)CCNC(=O)c1nc(Cl)c(N)nc1N`: 5810 nM. Compound `COc1ccc(CCC[N+](CCCc2ccc(OC)cc2)(CCCc2ccc(OC)cc2)CCNC(=O)c2nc(Cl)c(N)nc2N)cc1` had an IC50 in [1] of 37 nM.

`C[N+](C)(CCCCNC(=O)c1ccc(Cl)cc1)CCNC(=O)c1nc(Cl)c(N)nc1N`: the midpoint of inhibition in series [1], the IC50, lay at 510 nM. The same measure, in the same setting: the value for `Cc1ccc(CC(=O)NCCCC[N+](C)(C)CCNC(=O)c2nc(Cl)c(N)nc2N)cc1` was 750 nM; that for `CN(C)CCN(C)C(=O)c1nc(Cl)c(N)nc1N` was > 30000 nM; that for `C[N+](C)(CCCNS(=O)(=O)c1ccc(Cl)cc1)CCNC(=O)c1nc(Cl)c(N)nc1N` was 290 nM.

As for `C[N+](C)(CCCCNC(=O)CCc1ccc(OCc2ccccc2)cc1)CCNC(=O)c1nc(Cl)c(N)nc1N`, in series [1], the IC50 is 80 nM. The same measure, in the same setting: the value for `C[N+](C)(CCCCNC(=O)CCc1ccc(Cl)cc1)CCNC(=O)c1nc(Cl)c(N)nc1N` was 160 nM.

In the case of `N=C(N)NC(=O)c1nc(Cl)c(N)nc1N` [AMILORIDE], the values for the IC50 in [1] and in series [6] were 220 nM and 540 nM, respectively. It took a dose of 0.016 mg/kg to reach the 50% effect level in the series on Cavia porcellus (ED50). Compound `C[N+](C)(CCCCCNS(=O)(=O)c1ccc(Cl)cc1)CCNC(=O)c1nc(Cl)c(N)nc1N` had a concentration for half-maximal inhibition (IC50) in series [1] of 960 nM. Same read-out and setting: the value for `C[N+](C)(CCCCNC(=O)c1ccccc1)CCNC(=O)c1nc(Cl)c(N)nc1N` was 1230 nM; that for `C[N+](C)(CCNC(=O)c1ccc(Cl)cc1)CCNC(=O)c1nc(Cl)c(N)nc1N` was 1660 nM; that for `CNCCNC(=O)c1nc(Cl)c(N)nc1N` was 4570 nM. Regarding `C[N+](C)(CCCCNC(=O)Cc1ccc(OCc2ccccc2)cc1)CCNC(=O)c1nc(Cl)c(N)nc1N.[Br-]`, the IC50 in [1] was 60 nM; in series [9] it was 330 nM; in series [10], 10.8 µM. The Papp A→B in series [7] stood at 3.33 ×10⁻⁶ cm/s. Further, the Papp B→A in [8] came out at 2.55 ×10⁻⁶ cm/s. The compound `COc1ccc(CCC[N+](C)(CCCc2ccc(OC)cc2)CCNC(=O)c2nc(Cl)c(N)nc2N)cc1.[Br-]` yielded an IC50 in series [1] of 13 nM. Besides, the solubility thermodynamic at 24 h came out at 600 µg/mL in series [2], 500 µg/mL in series [3], 900 µg/mL in series [4] and 1000 µg/mL in [5]. The Ratio IC50 in the series filed under Homo sapiens was determined as 100.

Take `N/C(=N\C(=O)c1nc(Cl)c(N)nc1N)NCc1ccccc1` [BENZAMIL]: in series [1], the IC50 worked out at 20 nM. On the same count and under the same terms, the value for `CN(C)CCCNC(=O)c1nc(Cl)c(N)nc1N` was 17400 nM; that for `NCCNC(=O)c1nc(Cl)c(N)nc1N` was 3970 nM.
